According to ChEMBL document CHEMBL4406821, “Novel dual inhibitors targeting CDK4 and VEGFR2 synergistically suppressed cancer progression and angiogenesis” (Eur J Med Chem, 2019):
The source made the active and inactive calls. No cut-off for these calls is given here.

How the values were obtained:
T47D [1] = assay: Induction of cell cycle arrest in human T47D cells assessed as accumulation in G2/M phase at 20 to 40 nM incubated for 36 hrs by propidium iodide staining based flow cytometry; assay type: functional
Summary of the method: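 Cells were treated with graded concentrations for 36 h, then fixed overnight in 70% ice-cold ethanol at 4°C and resuspended in PBS. Staining used 50 µg/ml PI plus 5 µg/ml RNase at 37°C for 30 min. DNA content was analysed by FACS to give G0/G1, S and G2/M fractions.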

T47D [2] = assay: Induction of apoptosis in human T47D cells assessed as decrease in Ki67 expression at 20 to 40 nM incubated for 48 hrs by Western blot analysis; assay type: functional, cell-based
Summary of the method: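 Cancer cells were exposed to graded concentrations for 48 h, washed three times in PBS and lysed in RIPA buffer. Immunoblots were probed with anti-Rb, anti-phospho-Rb, anti-Ki67 and anti-Bcl-2, each at 1:1000. β-actin served as loading control.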

[3] = AUC (0 to infinity) in Sprague-Dawley rat at 10 mg/kg, iv by HPLC-MS analysis; assay type: ADME, organism-based; design: dose 10 mg/kg, route intravenous, time infinity; settings: in vivo
Summary of the method: (§1)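 Rats fitted with jugular vein catheters for serial blood sampling. Compound dissolved in saline with 5% (v/v) DMSO and given as a single 10 mg/kg dose iv or po after an overnight fast, n = 5 per group. Plasma isolated at once and measured by HPLC with tandem MS detection. Parameters derived by noncompartmental fitting.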

[4] = Half life in Sprague-Dawley rat at 10 mg/kg, iv by HPLC-MS analysis; assay type: ADME, organism-based; settings: in vivo; summary of the method: as §1
[5] = AUC (0 to t) in Sprague-Dawley rat at 10 mg/kg, po by HPLC-MS analysis; assay type: ADME, organism-based; settings: in vivo; summary of the method: as §1
[6] = molecular target: Bone morphogenetic protein receptor type-2 (Homo sapiens) (UniProt Q13873); assay: Inhibition of recombinant human BMPR2 (172 to 734 residues) at 1 uM using myelin ba as substrate incubated for 120 mins in presence of [gamma-33P]-ATP by scintillation counting method relative to control
Summary of the method: (§2)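 Kinase panel profiling at 1 μM performed by Eurofins KinaseProfiler; percent inhibition reported as mean of two independent experiments.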

[7] = molecular target: Protein-tyrosine kinase 6 (Homo sapiens) (UniProt Q13882); assay: Inhibition of recombinant full length human BRK at 1 uM using poly(Glu, Tyr) 4:1 as substrate incubated for 40 mins in presence of [gamma-33P]-ATP by scintillation counting method relative to control; summary of the method: as §2
[8] = molecular target: Casein kinase I isoform gamma-2 (Homo sapiens) (UniProt P78368); assay: Inhibition of recombinant human CK1gamma2 (18 to end residues) at 1 uM using KRRRALS(p)VAS as substrate incubated for 40 mins in presence of [gamma-33P]-ATP by scintillation counting method relative to control; summary of the method: as §2
[9] = molecular target: Death-associated protein kinase 1 (Homo sapiens) (UniProt P53355); assay: Inhibition of recombinant human DAPK1 (1 to 296 residues) at 1 uM using KKLNRTLSFAEPG as substrate incubated for 40 mins in presence of [gamma-33P]-ATP by scintillation counting method relative to control
Summary of the method: (§3)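 Tested at a single 1 uM in an outsourced commercial kinase-profiling panel, read as percent inhibition. Each value is the mean of two independent experiments.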

[10] = molecular target: Death-associated protein kinase 2 (Homo sapiens) (UniProt Q9UIK4); assay: Inhibition of recombinant full length human DAPK2 at 1 uM using calmodulin as substrate incubated for 40 mins in presence of [gamma-33P]-ATP by scintillation counting method relative to control; summary of the method: as §2
[11] = tested on: Epidermal growth factor receptor (Homo sapiens), P00533 [T790M]; assay: Inhibition of recombinant human EGFR T790M mutant (696 to end residues) at 1 uM using poly(Glu, Tyr) 4:1 as substrate incubated for 40 mins in presence of [gamma-33P]-ATP by scintillation counting method relative to control
[12] = tested on: Hepatocyte growth factor receptor (Homo sapiens), P08581 [D1246N]; assay: Inhibition of recombinant human Met D1246N mutant (974 to end residues) at 1 uM using KKKGQEEEYVFIE as substrate incubated for 40 mins in presence of [gamma-33P]-ATP by scintillation counting method relative to control
[13] = molecular target: Protein kinase C alpha type (Homo sapiens) (UniProt P17252); assay: Inhibition of recombinant human full length PKCalpha at 1 uM using histone H1 as substrate incubated for 40 mins in presence of [gamma-33P]-ATP by scintillation counting method relative to control
[14] = molecular target: Receptor-interacting serine/threonine-protein kinase 2 (Homo sapiens) (UniProt O43353); assay: Inhibition of recombinant human RIPK2 (1 to 299 residues) at 1 uM using myelin basic protein as substrate incubated for 40 mins in presence of [gamma-33P]-ATP by scintillation counting method relative to control
[15] = molecular target: STE20-like serine/threonine-protein kinase (Homo sapiens) (UniProt Q9H2G2); assay: Inhibition of recombinant human SLK (1 to 373 residues) at 1 uM using RLGRDKYKTLRQIRQ as substrate incubated for 40 mins in presence of [gamma-33P]-ATP by scintillation counting method relative to control
[16] = molecular target: [Pyruvate dehydrogenase (acetyl-transferring)] kinase isozyme 2, mitochondrial (Homo sapiens) (UniProt Q15119); assay: Inhibition of recombinant human PDHK2 at 1 uM incubated for 40 mins in presence of [gamma-33P]-ATP by scintillation counting method relative to control; summary of the method: as §3
Homo sapiens = species: Homo sapiens; assay: Inhibition of recombinant human full length PI3K p110alpha/p65alpha (1 to 571 residues) at 1 uM using phosphatidylinositol 4,5-bisphosphate as substrate incubated for 40 mins in presence of [gamma-33P]-ATP by scintillation counting method relative to control
[17] = molecular target: Phosphatidylinositol 4-phosphate 3-kinase C2 domain-containing subunit alpha (Homo sapiens) (UniProt O00443); assay: Inhibition of recombinant human PI3KC2alpha (299 to end residues) at 1 uM using phosphatidylinositol as substrate incubated for 40 mins in presence of [gamma-33P]-ATP by scintillation counting method relative to control; summary of the method: as §3
MDA-MB-231 [18] = assay: Antiproliferative activity against human MDA-MB-231 cells at 40 nM assessed as reduction in cell viability incubated for 48 hrs by EdU staining based laser scanning confocal microscopy; assay type: functional
Summary of the method: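 Cells, 5×10^4, were seeded in 24-well plates and treated for 48 h. They were then labeled using an EdU Apollo 488 imaging kit with Hoechst 33342 nuclear stain and imaged by laser scanning confocal microscopy. Percent EdU-positive cells = EdU-positive/Hoechst-stained × 100%.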

MDA-MB-231 [19] = assay: Induction of apoptosis in human MDA-MB-231 cells at 40 nM incubated for 48 hrs by annexin V FITC and propidium iodide staining based flow cytometry; assay type: functional, cell-based
Summary of the method: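 Annexin V-FITC/PI double staining with flow-cytometric readout. MDA-MB-231, T-47D, SiHa and HeLa cells were treated with graded concentrations for 48 h. MDA-MB-231 and T-47D were grown in DMEM and SiHa in 1640 medium, each with 10% FBS and 1% penicillin/streptomycin at 37°C under 5% CO2. Early- and late-stage apoptotic fractions were scored.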

Casein kinase I isoform gamma-2 (Homo sapiens), sequence (P78368 whole entry, looked up, the tested form may be a part, canonical isoform): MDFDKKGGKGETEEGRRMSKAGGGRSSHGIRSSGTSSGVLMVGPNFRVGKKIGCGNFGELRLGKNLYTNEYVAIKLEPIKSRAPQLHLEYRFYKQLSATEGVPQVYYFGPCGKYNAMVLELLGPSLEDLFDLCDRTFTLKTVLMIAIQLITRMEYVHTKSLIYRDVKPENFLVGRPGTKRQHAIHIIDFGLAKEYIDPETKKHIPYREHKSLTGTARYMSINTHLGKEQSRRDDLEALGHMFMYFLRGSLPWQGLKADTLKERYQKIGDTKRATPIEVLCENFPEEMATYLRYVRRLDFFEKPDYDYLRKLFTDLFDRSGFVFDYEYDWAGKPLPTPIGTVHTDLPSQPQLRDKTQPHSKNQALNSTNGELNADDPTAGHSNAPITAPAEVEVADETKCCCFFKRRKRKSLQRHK
Receptor-interacting serine/threonine-protein kinase 2 (Homo sapiens), sequence (O43353 whole entry, the tested form may be a part): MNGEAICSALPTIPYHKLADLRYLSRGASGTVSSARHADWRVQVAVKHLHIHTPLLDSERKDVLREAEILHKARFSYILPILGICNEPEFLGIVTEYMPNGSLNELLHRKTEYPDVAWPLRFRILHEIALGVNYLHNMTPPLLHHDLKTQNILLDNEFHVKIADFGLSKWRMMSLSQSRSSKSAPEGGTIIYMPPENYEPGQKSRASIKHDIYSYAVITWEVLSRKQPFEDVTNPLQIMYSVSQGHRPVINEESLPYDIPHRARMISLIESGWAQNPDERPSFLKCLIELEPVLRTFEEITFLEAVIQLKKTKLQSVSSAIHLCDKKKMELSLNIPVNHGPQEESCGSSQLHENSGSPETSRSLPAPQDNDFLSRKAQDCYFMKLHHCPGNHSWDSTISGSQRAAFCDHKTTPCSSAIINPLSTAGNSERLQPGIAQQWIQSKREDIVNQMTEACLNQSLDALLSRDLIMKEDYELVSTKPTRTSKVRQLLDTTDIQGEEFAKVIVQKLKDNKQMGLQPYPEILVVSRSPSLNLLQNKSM
Death-associated protein kinase 2 (Homo sapiens), sequence (Q9UIK4 whole entry, looked up): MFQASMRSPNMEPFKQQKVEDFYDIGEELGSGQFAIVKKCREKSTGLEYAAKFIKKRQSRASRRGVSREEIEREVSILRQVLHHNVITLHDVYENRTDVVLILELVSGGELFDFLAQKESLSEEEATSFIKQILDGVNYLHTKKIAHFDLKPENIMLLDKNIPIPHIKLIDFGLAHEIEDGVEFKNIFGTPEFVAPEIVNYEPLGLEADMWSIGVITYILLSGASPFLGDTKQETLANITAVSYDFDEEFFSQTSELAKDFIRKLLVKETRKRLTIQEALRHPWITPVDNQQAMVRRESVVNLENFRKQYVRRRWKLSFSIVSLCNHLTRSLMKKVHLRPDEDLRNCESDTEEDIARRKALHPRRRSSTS
Protein-tyrosine kinase 6 (Homo sapiens), sequence (Q13882 whole entry, looked up, canonical isoform): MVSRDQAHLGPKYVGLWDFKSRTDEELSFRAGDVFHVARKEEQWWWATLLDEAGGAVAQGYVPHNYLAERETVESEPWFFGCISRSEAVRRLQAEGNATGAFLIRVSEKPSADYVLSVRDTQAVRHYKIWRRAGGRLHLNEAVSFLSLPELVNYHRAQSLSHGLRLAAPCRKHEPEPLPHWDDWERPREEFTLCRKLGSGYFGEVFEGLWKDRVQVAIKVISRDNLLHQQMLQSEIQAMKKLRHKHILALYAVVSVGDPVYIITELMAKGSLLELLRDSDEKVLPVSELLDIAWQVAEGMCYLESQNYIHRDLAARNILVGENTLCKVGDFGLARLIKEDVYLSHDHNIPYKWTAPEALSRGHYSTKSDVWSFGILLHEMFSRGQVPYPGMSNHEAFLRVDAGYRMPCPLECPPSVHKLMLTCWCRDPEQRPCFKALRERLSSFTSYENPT
Death-associated protein kinase 1 (Homo sapiens), sequence (P53355 whole entry, looked up, the tested form may be a part): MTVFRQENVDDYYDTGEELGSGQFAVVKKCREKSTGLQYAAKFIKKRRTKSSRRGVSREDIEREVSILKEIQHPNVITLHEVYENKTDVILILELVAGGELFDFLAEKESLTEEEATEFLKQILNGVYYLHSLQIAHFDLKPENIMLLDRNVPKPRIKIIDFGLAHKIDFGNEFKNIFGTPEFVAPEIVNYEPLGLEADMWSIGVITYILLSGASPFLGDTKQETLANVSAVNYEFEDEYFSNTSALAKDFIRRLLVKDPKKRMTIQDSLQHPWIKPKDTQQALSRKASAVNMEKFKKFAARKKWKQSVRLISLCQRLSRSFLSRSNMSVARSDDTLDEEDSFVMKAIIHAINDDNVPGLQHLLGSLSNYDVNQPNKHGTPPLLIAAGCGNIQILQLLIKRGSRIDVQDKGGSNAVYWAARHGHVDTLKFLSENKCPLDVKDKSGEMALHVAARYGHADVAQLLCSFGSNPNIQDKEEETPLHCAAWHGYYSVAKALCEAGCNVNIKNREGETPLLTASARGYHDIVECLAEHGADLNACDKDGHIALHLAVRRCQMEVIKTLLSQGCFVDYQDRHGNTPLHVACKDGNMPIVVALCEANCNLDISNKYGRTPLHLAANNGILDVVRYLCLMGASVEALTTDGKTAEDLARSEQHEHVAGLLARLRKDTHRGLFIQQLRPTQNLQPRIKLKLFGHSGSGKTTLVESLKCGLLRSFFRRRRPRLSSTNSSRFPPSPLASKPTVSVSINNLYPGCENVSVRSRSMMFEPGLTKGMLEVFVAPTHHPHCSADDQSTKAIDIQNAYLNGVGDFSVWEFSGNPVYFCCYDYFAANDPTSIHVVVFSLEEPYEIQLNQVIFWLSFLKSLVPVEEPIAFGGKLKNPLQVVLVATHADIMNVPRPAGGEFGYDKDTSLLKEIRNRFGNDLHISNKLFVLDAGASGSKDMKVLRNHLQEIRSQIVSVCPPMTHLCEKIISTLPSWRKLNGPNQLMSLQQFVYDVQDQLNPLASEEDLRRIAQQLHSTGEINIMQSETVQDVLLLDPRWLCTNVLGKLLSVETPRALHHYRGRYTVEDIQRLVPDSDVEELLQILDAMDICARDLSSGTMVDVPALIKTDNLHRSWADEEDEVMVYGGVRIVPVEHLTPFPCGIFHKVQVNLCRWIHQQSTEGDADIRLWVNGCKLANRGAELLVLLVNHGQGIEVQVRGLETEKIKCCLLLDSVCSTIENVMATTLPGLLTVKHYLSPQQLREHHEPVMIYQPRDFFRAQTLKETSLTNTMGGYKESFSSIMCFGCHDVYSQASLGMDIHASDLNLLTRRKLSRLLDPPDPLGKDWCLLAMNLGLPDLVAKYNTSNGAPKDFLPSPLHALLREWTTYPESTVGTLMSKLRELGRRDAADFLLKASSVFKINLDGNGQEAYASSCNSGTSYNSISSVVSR
STE20-like serine/threonine-protein kinase (Homo sapiens), sequence (Q9H2G2 whole entry, looked up, the tested form may be a part): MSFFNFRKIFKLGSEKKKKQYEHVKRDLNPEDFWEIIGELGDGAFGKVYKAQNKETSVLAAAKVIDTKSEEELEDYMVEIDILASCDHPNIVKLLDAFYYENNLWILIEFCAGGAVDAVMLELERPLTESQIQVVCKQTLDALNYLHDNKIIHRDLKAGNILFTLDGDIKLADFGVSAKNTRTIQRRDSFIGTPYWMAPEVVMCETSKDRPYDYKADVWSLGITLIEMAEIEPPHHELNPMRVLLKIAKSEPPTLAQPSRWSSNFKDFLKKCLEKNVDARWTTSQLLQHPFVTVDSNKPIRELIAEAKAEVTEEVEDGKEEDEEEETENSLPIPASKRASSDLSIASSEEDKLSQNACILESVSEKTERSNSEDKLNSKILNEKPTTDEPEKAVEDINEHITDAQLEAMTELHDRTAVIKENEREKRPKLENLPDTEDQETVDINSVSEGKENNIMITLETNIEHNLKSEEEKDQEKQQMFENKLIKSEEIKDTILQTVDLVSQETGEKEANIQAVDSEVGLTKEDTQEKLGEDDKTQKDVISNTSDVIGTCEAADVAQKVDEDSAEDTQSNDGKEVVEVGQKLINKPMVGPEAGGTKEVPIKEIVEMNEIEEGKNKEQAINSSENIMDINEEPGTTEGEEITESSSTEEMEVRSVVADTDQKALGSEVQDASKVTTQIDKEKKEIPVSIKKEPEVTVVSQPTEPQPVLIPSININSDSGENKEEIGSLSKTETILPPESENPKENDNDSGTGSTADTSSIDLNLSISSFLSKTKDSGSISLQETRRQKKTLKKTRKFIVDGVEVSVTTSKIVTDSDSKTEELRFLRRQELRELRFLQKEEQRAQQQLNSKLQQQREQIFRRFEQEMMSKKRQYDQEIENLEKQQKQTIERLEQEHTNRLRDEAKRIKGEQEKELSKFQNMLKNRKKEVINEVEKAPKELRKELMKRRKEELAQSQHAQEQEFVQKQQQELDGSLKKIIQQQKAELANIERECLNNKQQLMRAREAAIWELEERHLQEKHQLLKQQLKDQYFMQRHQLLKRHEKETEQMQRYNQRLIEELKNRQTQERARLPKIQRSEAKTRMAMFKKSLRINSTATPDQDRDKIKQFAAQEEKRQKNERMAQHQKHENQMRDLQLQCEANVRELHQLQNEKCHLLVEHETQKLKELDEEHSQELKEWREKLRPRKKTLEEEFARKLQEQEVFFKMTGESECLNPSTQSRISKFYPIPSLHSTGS

Row | SMILES | Activity (T47D [1]) | Activity (T47D [2]) | AUC(0-inf) [3] | half-life [4] | AUC(0-t) [5] | inhibition [6] | inhibition [7] | inhibition [8] | inhibition [9] | inhibition [10] | inhibition [11] | inhibition [12] | inhibition [13] | inhibition [14] | inhibition [15] | inhibition [16] | inhibition (Homo sapiens) | inhibition [17] | inhibition (MDA-MB-231 [18]) | Activity (MDA-MB-231 [19])
1 | Cc1ccc(NC(=O)C2(C(=O)Nc3ccc(Nc4ncc(F)c(-c5cc(F)c6nc(C)n(C(C)C)c6c5)n4)cc3)CC2)cc1 | Active | Active | 11000 ng·h/mL | 120 min | 6000 ng·h/mL | 78% | 22% | 49% | 0% | 10% | 55% | 51% | 70% | 46% | 90% | 0% | 6% | 0% | – | –
2 | COc1cc2nccc(Oc3ccc(NC(=O)C4(C(=O)Nc5ccc(F)cc5)CC4)cc3)c2cc1OC [CABOZANTINIB] | – | – | – | – | – | – | – | – | – | – | – | – | – | – | – | – | – | – | Active | Active
